Data: paper PMC11336475 (Heliyon, 2024)

Key:
[1] = DPPH radical scavenging assay; settings: for Inhibition% ± SEM: DPPH, measured at 400 μM, 3 repetitions; for EC50: DPPH radical scavenging
How it was run: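 DPPH solution (110 μM) mixed with samples at various concentrations and kept in the dark for 30 min. Absorbance read at 517 nm. Percent inhibition and EC50 calculated from absorbance changes. Each concentration run in triplicate.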

tyrosinase enzyme = tyrosinase enzyme (Agaricus bisporus, UniProt C7FF04); test: Kinetic study of tyrosinase inhibition; format: biochemical; settings: Lineweaver-Burk plot, L-DOPA substrate; Km increased, Vmax constant
Chain of tyrosinase enzyme (C7FF04 2-392): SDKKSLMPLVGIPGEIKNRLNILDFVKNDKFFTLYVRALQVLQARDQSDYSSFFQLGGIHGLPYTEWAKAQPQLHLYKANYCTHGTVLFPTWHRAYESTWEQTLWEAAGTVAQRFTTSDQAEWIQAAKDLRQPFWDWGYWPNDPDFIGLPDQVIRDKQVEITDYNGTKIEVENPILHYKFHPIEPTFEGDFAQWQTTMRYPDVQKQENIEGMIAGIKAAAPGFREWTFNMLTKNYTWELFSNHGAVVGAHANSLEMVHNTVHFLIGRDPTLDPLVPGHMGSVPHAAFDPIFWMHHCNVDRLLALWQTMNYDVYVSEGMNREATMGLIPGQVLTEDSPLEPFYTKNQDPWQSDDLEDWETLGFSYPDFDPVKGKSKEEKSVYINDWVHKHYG

| type of inhibition (tyrosinase enzyme) | EC50 [1] | Structure (SMILES) | Inhibition% ± SEM [1] |
| --- | --- | --- | --- |
| – | > 400 µM | COc1cccc(/C=N/NC(=O)c2cccc(-n3ccc(=O)c(O)c3C)c2)c1O [Compound 6c, (E)-3-(3-Hydroxy-2-methyl-4-oxopyridin-1(4H)-yl)-N'-(2-hydroxy-3-methoxybenzylidene) benzohydrazide] | 48.06 ± 2.25% |
| – | > 400 µM | COc1cc(OC)c(/C=N/NC(=O)c2cccc(-n3ccc(=O)c(O)c3C)c2)c(OC)c1 [Compound 6d, (E)-3-(3-Hydroxy-2-methyl-4-oxopyridin-1(4H)-yl)-N'-(2,4,6-trimethoxybenzylidene)benzohydrazide] | 35.16 ± 1.37% |
| – | > 400 µM | Cc1c(O)c(=O)ccn1-c1cccc(C(=O)N/N=C/c2ccccc2Br)c1 [Compound 6e, (E)-N'-(2-bromobenzylidene)-3-(3-hydroxy-2-methyl-4-oxopyridin-1(4H)-yl)benzohydrazide] | 19.59 ± 1.76% |
| – | > 400 µM | Cc1c(O)c(=O)ccn1-c1cccc(C(=O)NN=Cc2c(Cl)cccc2Cl)c1 [Compound 6h, N'-(2,6-dichlorobenzylidene)-3-(3-hydroxy-2-methyl-4-oxopyridin-1(4H)-yl)benzohydrazide] | 44.55 ± 0.91% |
| – | 174 µM | Cc1c(O)c(=O)ccn1-c1cccc(C(=O)N/N=C/c2cc(Cl)ccc2[N+](=O)[O-])c1 [Compound 6i, (E)-N'-(5-chloro-2-nitrobenzylidene)-3-(3-hydroxy-2-methyl-4-oxopyridin-1(4H)-yl)benzohydrazide] | 67.65 ± 0.85% |
| – | 8.98 ± 0.05 µM | O=c1c(O)c(-c2ccc(O)c(O)c2)oc2cc(O)cc(O)c12 [Quercetin, reference compound] | – |

The remaining lines, values behind:

| Structure (SMILES) | type of inhibition (tyrosinase enzyme) | EC50 [1] | Inhibition% ± SEM [1] |
| --- | --- | --- | --- |
| Cc1c(O)c(=O)ccn1-c1cccc(C(=O)N/N=C/c2ccc(O)c(O)c2)c1 [Compound 6a, (E)-N'-(3,4-dihydroxybenzylidene)-3-(3-hydroxy-2-methyl-4-oxopyridin-1(4H)-yl) benzohydrazide] | – | – | 90.06 ± 3.75% |
| COc1cc(/C=N/NC(=O)c2cccc(-n3ccc(=O)c(O)c3C)c2)ccc1O [Compound 6b, (E)-3-(3-Hydroxy-2-methyl-4-oxopyridin-1(4H)-yl)-N'-(4-hydroxy-3-methoxybenzylidene)benzohydrazide] | competitive inhibitor | – | 84.64 ± 2.68% |
| Cc1c(O)c(=O)ccn1-c1cccc(C(=O)N/N=C/c2ccccc2C(=O)O)c1 [Compound 6f, (E)-2-((2-(3-(3-Hydroxy-2-methyl-4-oxopyridin-1(4H)-yl)benzoyl) hydrazono)methyl) benzoic acid] | – | > 400 µM | 35.01 ± 5.71% |
| Cc1c(O)c(=O)ccn1-c1cccc(C(=O)N/N=C/c2cccc(Cl)c2)c1 [Compound 6g, (E)-N'-(3-chlorobenzylidene)-3-(3-hydroxy-2-methyl-4-oxopyridin-1(4H)-yl) benzohydrazide] | – | > 400 µM | 44.20 ± 2.41% |
| Cc1c(O)c(=O)ccn1-c1cccc(C(=O)N/N=C/Cc2ccccc2)c1 [Compound 6j, (E)-3-(3-Hydroxy-2-methyl-4-oxopyridin-1(4H)-yl)-N'-(2-phenylethylidene)benzohydrazide] | – | – | 68.59 ± 1.14% |
